# 5-HT1A blocker: 5-HT1a (human) receptor antagonism; P08908; CHO 5-HT1a Ga15 NFAT-bla reporter, antagonist mode; inhibition, % at 10 µM; hit rate 0.68% among 62,000; AID 612;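 active means inhibition above the mean of all tested compounds plus 3 SD, cut at about 43% in these data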;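 further: receptor stimulated by 5-CT agonist at 100 nM near EC80; beta-lactamase reporter measured by ratiometric fluorescence of a cleavable substrate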
# 5HT1E ag: agonists of human 5-HT1E serotonin receptor. AID 574. activation, % at 6 µM. hit rate 0.69% among 65,000. CHO 5-HT1E Ga15 NFAT-bla reporter, FRET; 0% DMSO wells, 100% control agonist wells;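 active means activation above a set limit, the screen-wide mean activation plus 3 SD, cut at about 8.5% in these data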;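 further: 100% = positive control agonist at 1 µM giving full maximal response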
# Target sequence (P28566 whole entry, looked up): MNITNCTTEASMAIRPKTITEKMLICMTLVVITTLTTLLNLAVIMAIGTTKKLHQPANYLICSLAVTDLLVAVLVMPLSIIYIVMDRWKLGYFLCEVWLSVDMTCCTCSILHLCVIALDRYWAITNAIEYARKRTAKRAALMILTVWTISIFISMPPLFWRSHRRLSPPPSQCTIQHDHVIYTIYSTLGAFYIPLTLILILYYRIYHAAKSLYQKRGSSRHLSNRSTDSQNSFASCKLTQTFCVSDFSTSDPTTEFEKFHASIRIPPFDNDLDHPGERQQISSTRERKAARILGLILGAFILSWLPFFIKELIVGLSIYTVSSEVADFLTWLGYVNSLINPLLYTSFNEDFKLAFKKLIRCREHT
# HTR1A agonist: agonists of human 5-HT1a serotonin receptor | hit rate 0.56% among 65,000 | activation, % at 10 µM | P08908 | CHO 5-HT1a Ga15 NFAT-bla reporter, FRET ratio; 0% basal, 100% maximal reference agonist | AID 567;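 active means activation above the screen-wide mean activation plus 3 SD, cut at about 19% in these data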;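 further: 0% = DMSO wells and 100% = 5-CT at EC100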
# HEK293 NFkB inh: lowers PMA/ionomycin-induced NF-kB signal in HEK293 cells | HEK-293 NF-kB luciferase reporter, luminescence | inhibition, % at 3 µM | hit rate 0.21% among 62,000;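 active means inhibition above the mean of all tested compounds plus 3 SD, cut at about 40% in these data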;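 further: 0% = stimulated DMSO wells and 100% = 10 µM reference inhibitor 5653914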
#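 Material: HEK-293 cells with stable firefly luciferase reporter driven by four HIV NF-kB elements / Also added: PMA plus ionomycin mix as NF-kB-activating stimulus / Compound dosing: 3 µM once, 0.30% DMSO / Times: 1 h pretreatment, 16 h stimulation, 37 °C / Signal: luminescence / Evaluation: per-plate % inhibition versus controls / Benchmarks: DMSO and 10 µM reference inhibitor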
# Jurkat viability: cytotoxic compounds reducing Jurkat cell viability; Jurkat E6.1 viability, ATP luminescence, 48 h; hit rate 1.2% among 56,000; inhibition, % at 4 µM;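 active means inhibition above the mean inhibition of all tested compounds plus 3 SD, cut at about 28% in these data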
# 5HT1E antag: blocks the human 5-HT1E serotonin receptor; P28566; inhibition, % at 6 µM; hit rate 0.99% among 65,000; CHO 5-HT1E Ga15 NFAT-bla reporter, FRET, antagonist; AID 571;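 active means inhibition above a set limit, the mean inhibition across every tested compound plus 3 SD, cut at about 29% in these data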;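 further: signal is the 460 over 535 nm emission ratio of beta-lactamase substrate; 0% = agonist plus DMSO wells and 100% = wells without agonist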
# * = called active by the depositor; . = not tested or not shown. Most compounds without a hit are left out; they make up all but 3.3% or so of the library.
SMILES,5-HT1A blocker,5HT1E ag,HTR1A agonist,HEK293 NFkB inh,Jurkat viability,5HT1E antag
O=c1nc(-c2ccccc2)c2ccccc2[nH]1,-2,0,-1,22,-1,-7
Cc1ccc(-c2cc(C(F)F)n3ncc(C(=O)N4CCN5CCCC5C4)c3n2)cc1 (configuration not stated),-4,4,0,10,3,-6
O=C(NCCN1CCOCC1)NC1(C(F)(F)F)Oc2ccc(Cl)cc2O1 (configuration not stated),18,0,-2,16,80*,5
Cc1cc(NC(c2cccnc2)c2ccc3cccnc3c2O)no1 (configuration not stated),17,-1,-1,2,37*,27
CCCCNC(=O)c1cn(C)c2ccc(S(=O)(=O)N3CCOCC3)cc2c1=O,0,0,1,20,-3,-2
CCOC(=O)c1cnc2c(OC)cccc2c1N1CCN(c2ccccc2OC)CC1,38,9.1*,2,-6,2,2
Clc1ccccc1CNc1ncnc2nc[nH]c12,3,1,47*,4,1,-10
COc1cc(C)c(S(=O)(=O)NCc2cccs2)cc1C,10,-1,-2,-4,5,17
CCN(CC)C(=O)C(C)N(C#N)c1nc(NC(C)C)nc(NC(C)C)n1 (configuration not stated),-2,-1,1,10,.,3
CCC(c1nnc(SCC(=O)Nc2nnc(-c3ccccc3)o2)n1Cc1ccccc1)N(C)C (configuration not stated),-2,0,-5,0,-2,-9
CC(/C=C/c1ccccc1)NC(N)=O (configuration not stated),3,0,-1,15,1,-2
CSc1nc2nc3c(c(=O)n2[nH]1)CN(Cc1ccccc1)CC3,4,0,-2,11,102*,6
Cc1cc(C)n(-c2nc(NC(C)C)nc(NC(C)C)n2)n1,11,-2,-3,12,5,30*
N#Cc1c(N)nc(SC2CCCCC2=O)c(C#N)c1-c1ccco1 (configuration not stated),-4,1,2,2,.,42*
CCN(CC)CCCNc1cc2n(c(=O)n1)CCc1cc(OC)c(OC)cc1-2,-3,0,0,13,3,0
CNc1nc(C)c(C(=O)OCc2ccccc2)s1,-1,0,0,5,66*,10
COc1ccc(-c2nc(C#N)c(NCc3ccccc3Cl)o2)cc1OC,16,0,4,17,-2,22
COc1cccc(N2C(N)=NC(N)=NC2(C)C)c1,3,0,-4,10,66*,-6
Cc1cccc(NC(=O)CSc2ncnc3c2oc2ccccc23)c1,4,1,1,7,-12,12
COC(=O)c1cn(C(=O)c2ccco2)c2ccccc12,-5,0,-2,18,-13,-5
Cn1c(C(=O)N(Cc2ccccc2)Cc2ccccn2)cc2sccc21,22,-1,1,18,4,2
O=C(COC(=O)C1CCC1)NCc1ccccc1Cl,-1,0,-1,14,-2,7
O=C(NCc1ccco1)c1cc2sccc2n1Cc1ccccc1,10,0,-1,9,-1,-8
O=C(NCCc1c[nH]c2ccccc12)c1ccc(S(=O)(=O)NCc2ccco2)cc1,7,13*,1,19,.,10
Cc1cc(Cl)ccc1OCCCC(=O)NO,5,0,-1,-7,93*,4
SMILES,5-HT1A blocker,5HT1E ag,HTR1A agonist,HEK293 NFkB inh,Jurkat viability,5HT1E antag
CCN(CC)C(=O)Sc1cccc2cccnc12,2,0,0,-12,2,8
COc1cccc(C(=O)Nc2nc(-c3ccc(S(=O)(=O)N4CCOCC4)cc3)cs2)c1,-8,1,1,26,24,4
O=C(NCc1ccccc1)NC1(C(=O)N2CCCC2)CCCCC1,6,89*,-1,13,-3,2
COc1ccc(-c2cc3nc(C)cc(C)n3n2)c(OC)c1,-5,-1,0,-4,0,14
COC(=O)C1=C(CN2CCCc3ccccc32)NC(=O)NC1c1ccc(F)cc1 (configuration not stated),8,0,-2,70*,0,4
O=C(Nc1nc(-c2cc(Cl)sc2Cl)cs1)c1cccs1,49*,1,279*,5,3,-1
NC(=O)c1c(NC(=O)c2cccs2)sc2c1CCCCCC2,-3,11*,0,-34,-3,-15
CC(C)OC(=O)CSc1nnc(-c2cccnc2)n1Cc1ccccc1,-1,0,-1,20,1,-8
Cc1cc(NC(=O)Cc2cccs2)nn1CC(=O)NCc1ccco1,7,16*,-3,12,-1,7
c1ccc(/N=C2\N=C(Nc3ccccn3)c3ccccc32)nc1,6,2,-2,-3,50*,13
Cc1cccc2cc(CN(CC3CCCO3)C(c3nnnn3Cc3ccco3)C(C)C)c(=O)[nH]c12 (configuration not stated),7,1,3,4,8,-8
CC1CCCCN1Cc1nc2c(c(=O)n(C)c(=O)n2C)n1Cc1cccc2ccccc12 (configuration not stated),-1,0,-2,11,-5,-2
Cc1ccc(Cn2ccc(NC(=O)c3c(-c4ccccc4Cl)noc3C)n2)cc1,11,0,-2,6,.,-6
COc1ccc(-c2nc(C#N)c(NCc3ccc(F)cc3)o2)cc1OC,3,1,0,21,16,30*
COc1cc(Cn2c(-c3nonc3N)nc3ccccc32)ccc1C,64*,-1,-5,23,31*,52*
CCn1c(C)nc2cc(C(=O)OCCC(F)(F)F)ccc21,6,-1,26*,-5,1,0
COC(=O)c1cc(Br)c(=O)n(-c2cc(C)on2)c1,.,-1,3,.,.,0
CCN(Cc1ccncc1)S(=O)(=O)c1ccc(C(C)=O)cc1,-2,0,-1,13,30*,5
COC(=O)c1[nH]c2ccc(C)cc2c1NC(=O)CN1CCN(Cc2ccccc2)CC1,-5,1,1,15,6,1
O=C(c1ccccc1)N1CCN(CC2CC=CCC2)CC1 (configuration not stated),-10,9.2*,0,11,-2,2
CCOC(=O)N1CCN(S(=O)(=O)c2cccc3ccc(C)nc23)CC1,-6,0,-3,10,0,-9
Cc1ccc(S(=O)(=O)N2CCN(S(=O)(=O)N3CCCCC3)CC2)cc1,-9,0,4,9,-7,-8
Cc1oc2nc(SCCCC(=O)NCCO)nc(N)c2c1C,-10,0,0,1,-9,-6
